Test results: PMC2962933 (Biochemistry, 2010)
Read-outs that look alike come from different tables or passages of the source.

Tests used:
[1] = biological target: K431A mutant of Trypanosoma cruzi S-adenosylhomocysteine hydrolase (TcK431A) (Trypanosoma cruzi); experiment: SEC
[2] = test system: TcY435A mutant of Tc-SAHH; experiment: cofactor content of isolated and reconstituted mutant enzyme; type: binding, Trypanosoma cruzi
Procedure, shortened: (§1)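 Apo-enzyme preparation: mutants expressed in E. coli were precipitated three times with 80% (v/v) acid ammonium sulfate plus 2–5 mM DTT (pH 2.92, 3.12, then 7.2). Pellets were redissolved in 50 mM phosphate pH 7.2 with 1 mM EDTA. Apo protein (10 mg/mL) was incubated with 1 mM NAD+ or NADH for 12 h at 4 °C, then purified by Superdex 200 gel filtration.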

[3] = test system: TcK431A mutant of Tc-SAHH; experiment: as above; type: binding, Trypanosoma cruzi
Procedure, shortened: as §1

[4] = biological target: T1, HsY430A mutant of Hs-SAHH (Homo sapiens, UniProt P23526, Y430A); experiment: cofactor content of isolated and reconstituted mutant enzyme; type: binding
T1 sequence (P23526 1-432 Y430A): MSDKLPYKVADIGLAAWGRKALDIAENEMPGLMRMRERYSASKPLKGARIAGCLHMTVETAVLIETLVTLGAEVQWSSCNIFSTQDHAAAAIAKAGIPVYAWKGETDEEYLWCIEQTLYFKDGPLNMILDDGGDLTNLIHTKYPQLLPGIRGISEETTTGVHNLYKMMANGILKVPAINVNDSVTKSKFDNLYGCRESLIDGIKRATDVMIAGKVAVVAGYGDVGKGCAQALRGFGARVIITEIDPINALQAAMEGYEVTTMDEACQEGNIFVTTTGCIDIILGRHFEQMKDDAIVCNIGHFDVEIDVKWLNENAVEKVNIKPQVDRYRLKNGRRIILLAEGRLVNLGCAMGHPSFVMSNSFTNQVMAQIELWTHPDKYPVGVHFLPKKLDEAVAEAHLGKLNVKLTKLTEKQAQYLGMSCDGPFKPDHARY

[5] = biological target: Y435A mutant of Trypanosoma cruzi S-adenosylhomocysteine hydrolase (TcY435A) (Trypanosoma cruzi); experiment: SEC
[6] = test system: Tc-SAHH; settings: cited from earlier work
[7] = biological target: T1, HsY430A mutant of Hs-SAHH; experiment: dissociation of NAD^+; type: binding
[8] = test system: Hs-SAHH; settings: cited from earlier work
[9] = biological target: Hs-SAHH; settings: 23 °C, pH 7.4, cited from earlier work
[10] = biological target: Tc-SAHH; settings: 23 °C, pH 7.4, cited from earlier work
[11] = biological target: TcY435A mutant of Tc-SAHH; experiment: association kinetics of NAD^+ with apo-enzyme; type: binding, Trypanosoma cruzi; settings: 23 °C, pH 7.4
[12] = biological target: T1, HsY430A mutant of Hs-SAHH; experiment: association kinetics of NAD^+ with apo-enzyme; type: binding
[13] = test system: TcY435A mutant of Tc-SAHH; experiment: dissociation of NAD^+; type: binding, Trypanosoma cruzi
[14] = biological target: the molecule itself; experiment: SEC
[15] = enzyme as isolated from the expression system, fluorescence
[16] = enzyme as isolated from the expression system, HPLC
[17] = Table 2 (23 °C, pH 7.4), value is 10^6 x koff
[18] = binding to non-functional sites of apo-SAHH
[19] = read-out: Kf, binding to fully functional sites of holo-SAHH
[20] = read-out: Ko, binding to fully functional sites of apo-SAHH

Which stoichiometry N [1] does the source give for “K431A mutant of Trypanosoma cruzi S-adenosylhomocysteine hydrolase (TcK431A) (enzyme)” here?
The stoichiometry N was 4.

Which “occupancy after reconstitution of apo-enzyme with NADH” value (“occupancy … with NADH” for short) ([2]; attempted reconstitution) does the source give for `NC(=O)C1=CN([C@@H]2O[C@H](COP(=O)(O)OP(=O)(O)OC[C@H]3O[C@@H](n4cnc5c(N)ncnc54)[C@H](O)[C@@H]3O)[C@@H](O)[C@H]2O)C=CC1` [NADH, β-nicotinamide adenine dinucleotide, reduced form] here?
The value was “no detectable occupancy”.

And the “active-site occupancy by NADH” value [2, 15]?
The value was 90 ± 1%.

What about the “occupancy … with NADH” value ([3]; attempted reconstitution) of the same molecule?
The value was “no detectable occupancy”.

And the “active-site occupancy by NADH” value [3, 15]?
The value was 1.30 ± 0.03%.

What about the “occupancy … with NADH” value ([4]; 1 mM NADH, 12 h, 4 °C, fluorescence) of the same molecule?
Its value is 94 ± 1%.

What about the “active-site occupancy by NADH” value [4, 15] of the same molecule?
The value was 86 ± 5%.

With “Y435A mutant of Trypanosoma cruzi S-adenosylhomocysteine hydrolase (TcY435A) (enzyme)” as the molecule, how does the stoichiometry N [5] read?
The stoichiometry N was 4.

For `NC(=O)C1=CN([C@@H]2O[C@H](COP(=O)(O)OP(=O)(O)OC[C@H]3O[C@@H](n4cnc5c(N)ncnc54)[C@H](O)[C@@H]3O)[C@@H](O)[C@H]2O)C=CC1` [NAD^+, β-nicotinamide adenine dinucleotide], which “occupancy after reconstitution of apo-enzyme with NAD^+” value ([2]; attempted reconstitution) is on record?
Its value is “no detectable occupancy”.

And the “active-site occupancy by NAD^+” value [2, 16]?
Its value is 18 ± 1%.

What about the koff ([6]; 24 °C, pH 7.4, wild-type enzyme) of the same molecule?
The koff was 1.1 ± 0.2 × 10^−4 s^−1.

What about the “10^6koff” value [6, 17] of the same molecule?
The value was 110 ± 20 s^−1.

What about the koff ([7]; 30 °C, pH 7.4) of the same molecule?
Its koff is 4.2 ± 0.1 × 10^−4 s^−1.

What about the “10^6koff” value [7, 17] of the same molecule?
The value was 420 ± 10 s^−1.

And the koff ([8]; 30 °C, pH 7.4, wild-type enzyme)?
Its koff is 1.9 ± 0.3 × 10^−5 s^−1.

And the “10^6koff” value [8, 17]?
The value was 19 ± 3 s^−1.

And the “occupancy after reconstitution of apo-enzyme with NAD^+” value ([3]; attempted reconstitution)?
Its value is “no detectable occupancy”.

And the Ka [9, 18]?
The Ka was 19 ± 8 µM.

And the “Kd, koff/(ka/Ka)” value [9]?
The value was 7 ± 3 nM.

What about the “10^−3kon” value ([9]; value is 10^−3 x kon) of the same molecule?
Its value is 1.9 ± 0.04 M^−1s^−1.

And the Kd ([9]; read-out: Kd, koff/kon)?
The Kd was 10 ± 2 nM.

And the Kd [9, 19]?
Its Kd is 1400 ± 300 nM.

And the Kd [9, 20]?
The Kd was 33000 ± 4000 nM.

And the Ka [10, 18]?
Its Ka is 3.8 ± 0.6 µM.

And the “Kd, koff/(ka/Ka)” value [10]?
Its value is 69 ± 18 nM.

And the “10^−3kon” value ([10]; value is 10^−3 x kon)?
Its value is 0.68 ± 0.02 M^−1s^−1.

And the Kd ([10]; read-out: Kd, koff/kon)?
Its Kd is 161 ± 30 nM.

And the Kd [10, 19]?
The Kd was 1800 ± 400 nM.

What about the Kd [10, 20] of the same molecule?
The Kd was 38000 ± 9000 nM.

And the “Kd, koff/(ka/Ka)” value [11]?
Its value is 1.0 ± 0.3 mM.

What about the kon [11] of the same molecule?
The kon was 18 ± 2 M⁻¹ s⁻¹.

What about the ka/Ka ([11]; binding and transformation of apo-sites to holo-sites) of the same molecule?
Its ka/Ka is 29 ± 9 M⁻¹ s⁻¹.

And the Ka [11, 18]?
The Ka was 0.39 ± 0.04 mM.

What about the ka ([11]; transformation of non-functional apo-sites to functional holo-sites) of the same molecule?
The ka was 11 ± 0.4 s⁻¹.

And the Kd ([11]; read-out: Kd, koff/kon)?
Its Kd is 1.6 ± 0.2 mM.

What about the Kd [11, 19] of the same molecule?
Its Kd is 0.2 ± 0.03 mM.

What about the Kd [11, 20] of the same molecule?
Its Kd is 2.6 ± 1 mM.

And the “active-site occupancy by NAD^+” value [4, 16]?
Its value is 30 ± 5%.

And the “Kd, koff/(ka/Ka)” value ([12]; 23 °C, pH 7.4)?
The value was 750 ± 95 nM.

What about the Ka ([12]; 23 °C, pH 7.4, binding to non-functional sites of apo-SAHH) of the same molecule?
Its Ka is 17 ± 2 µM.

And the “n (Hill coefficient for Ko)” value ([12]; 23 °C, pH 7.4, fast-binding sites)?
The value was 0.9 ± 0.1.

What about the “10^−3kon” value ([12]; 23 °C, pH 7.4, value is 10^−3 x kon) of the same molecule?
The value was 0.54 ± 0.04 M^−1s^−1.

What about the “decrease of the on-rate, mutant vs wild type” value ([12]; HsY430A vs Hs-SAHH) of the same molecule?
The value was 4 fold.

What about the Kd ([12]; read-out: Kd, koff/kon, 23 °C, pH 7.4) of the same molecule?
The Kd was 784 ± 64 nM.

What about the Kd ([12]; read-out: Kf, 23 °C, pH 7.4, binding to fully functional sites of holo-SAHH) of the same molecule?
The Kd was 2000 ± 300 nM.

And the Kd ([12]; read-out: Ko, 23 °C, pH 7.4, binding to fully functional sites of apo-SAHH)?
Its Kd is 432000 ± 93000 nM.

And the koff ([13]; 24 °C, pH 7.4)?
Its koff is 2.8 ± 0.2 × 10^−2 s^−1.

And the “10^3koff” value ([13]; Table 2 (23 °C, pH 7.4), value is 10^3 x koff)?
The value was 28 ± 2 s^−1.

B1: Y430A mutant of human S-adenosylhomocysteine hydrolase (HsY430A) (enzyme)
chain: MSDKLPYKVADIGLAAWGRKALDIAENEMPGLMRMRERYSASKPLKGARIAGCLHMTVETAVLIETLVTLGAEVQWSSCNIFSTQDHAAAAIAKAGIPVYAWKGETDEEYLWCIEQTLYFKDGPLNMILDDGGDLTNLIHTKYPQLLPGIRGISEETTTGVHNLYKMMANGILKVPAINVNDSVTKSKFDNLYGCRESLIDGIKRATDVMIAGKVAVVAGYGDVGKGCAQALRGFGARVIITEIDPINALQAAMEGYEVTTMDEACQEGNIFVTTTGCIDIILGRHFEQMKDDAIVCNIGHFDVEIDVKWLNENAVEKVNIKPQVDRYRLKNGRRIILLAEGRLVNLGCAMGHPSFVMSNSFTNQVMAQIELWTHPDKYPVGVHFLPKKLDEAVAEAHLGKLNVKLTKLTEKQAQYLGMSCDGPFKPDHARY
With B1 as the molecule, how does the “stoichiometry N” value [14] read?
The value was 4.
